Reference: ChEMBL document CHEMBL1649384, “Synthesis and antiproliferative activity of novel symmetrical alkylthio- and alkylseleno-imidocarbamates” (Eur J Med Chem, 2011)

Assays:
MCF7 = assay: Cytotoxicity against human MCF7 cells after 72 hrs by MTT assay; assay type: functional; details: MCF7, 72 h
Summary of the method: (§1)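 Cells seeded per well: Hep-G2 1×10⁴, HT-29 4×10³, K-562 4×10³, MCF-7 1.2×10⁴, MCF-10A 7×10³, PC-3 2×10³. MCF-10A were grown in supplemented MEBM at 37 °C, 5% CO₂. Five concentrations were tested between 0.01 and 100, with 72 h exposure. Formazan was read by A590. GI₅₀ was taken relative to untreated controls, from at least three independent experiments.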

HT-29 = assay: Cytotoxicity against human HT-29 cells after 72 hrs by MTT assay; assay type: functional; details: HT-29, 72 h; for CC50: read-out: LC50 (the source's name); summary of the method: as §1
K562 = assay: Cytotoxicity against human K562 cells after 72 hrs by MTT assay; assay type: functional; details: K562, 72 h; for CC50: read-out: LC50 (the source's name); summary of the method: as §1
HepG2 = assay: Cytotoxicity against human HepG2 cells after 72 hrs by MTT assay; assay type: functional; details: HepG2, 72 h; for CC50: read-out: LC50 (the source's name); summary of the method: as §1
PC-3 = assay: Cytotoxicity against human PC3 cells after 72 hrs by MTT assay; assay type: functional; details: PC-3, 72 h; for CC50: read-out: LC50 (the source's name); summary of the method: as §1
[1] = Cytotoxicity against human MCF10A cells after 72 hrs by MTT assay; assay type: cell-based, MCF-10A; details: for GI50 at 72 h: MCF10A cells; for LC50 / TGI: mcf-10a, 72 h; summary of the method: as §1

Structure (SMILES) | GI50 (MCF7) [µM] | LC50 (MCF7) [µM] | TGI (MCF7) [µM] | GI50 (HT-29) [µM] | TGI (HT-29) [µM] | CC50 (HT-29) [µM] | GI50 (K562) [µM] | TGI (K562) [µM] | CC50 (K562) [µM] | GI50 (HepG2) [µM] | TGI (HepG2) [µM] | CC50 (HepG2) [µM] | GI50 (PC-3) [µM] | TGI (PC-3) [µM] | CC50 (PC-3) [µM] | GI50 at 72 h [1] [µM] | LC50 [1] [µM] | TGI [1] [µM]
O=C(/N=C(/NC(=O)c1cc(-c2ccccc2)nc2ccccc12)[Se]Cc1ccccc1)c1cc(-c2ccccc2)nc2ccccc12 | 8.46 | 97 | 45.6 | 6.07 | > 100 | > 100 | 9.06 | 47.4 | 88.9 | 25.8 | 52.4 | 78.9 | 39.3 | 97.1 | > 100 | 8.46 | 97.04 | 45.56
CS/C(=N\C(=O)c1ccc2c(c1)OCO2)NC(=O)c1ccc2c(c1)OCO2 | 24.6 | 94.8 | 59.7 | 46.4 | > 100 | > 100 | 68 | > 100 | > 100 | 61.4 | > 100 | > 100 | 28.7 | 54.5 | 80.4 | 1.01 | 9.05 | 5.03
CS/C(=N\C(=O)c1cc(-c2ccccc2)nc2ccccc12)NC(=O)c1cc(-c2ccccc2)nc2ccccc12 | 43.1 | > 100 | 87.7 | 23.7 | > 100 | > 100 | 34.4 | > 100 | > 100 | 6.24 | 48.1 | > 100 | 7.48 | > 100 | > 100 | 0.04 | 48.81 | 0.54
CN(Cc1cnc2nc(N)nc(N)c2n1)c1ccc(C(=O)N[C@@H](CCC(=O)O)C(=O)O)cc1 [METHOTREXATE] | 0.06 |  | > 100 | 0.04 | > 100 | 0.03 | 0.03 | > 100 | > 100 |  |  |  | 0.1 | > 100 | > 100 |  |  | 
O=C(/N=C(/NC(=O)c1cnc2ccccc2c1)[Se]Cc1ccccc1)c1cnc2ccccc2c1 | 23.6 | > 100 | > 100 | 26.1 | > 100 | > 100 | 29.3 | 72.6 | > 100 | 8.54 | 48.9 | 90.3 | 34.8 | > 100 | > 100 | 23.6 | > 100 | > 100
COc1cccc2c1C(=O)c1c(O)c3c(c(O)c1C2=O)C[C@@](O)(C(=O)CO)C[C@@H]3O[C@H]1C[C@H](N)[C@H](O)[C@H](C)O1 [DOXORUBICIN] | 0.02 |  | 5.01 | 0.2 | 25.4 | 25.4 | 0.1 | 5.01 | 19.9 |  |  |  | 0.25 | 3.16 | 19.9 |  |  | 
CC(=O)O[C@H]1C(=O)[C@@]2(C)[C@H]([C@H](OC(=O)c3ccccc3)[C@]3(O)C[C@H](OC(=O)[C@H](O)[C@@H](NC(=O)c4ccccc4)c4ccccc4)C(C)=C1C3(C)C)[C@]1(OC(C)=O)CO[C@@H]1C[C@@H]2O [PACLITAXEL] | 0.003 |  | > 100 | 0.003 | 79.4 | 79.4 | 0.004 | 15.8 | > 100 |  |  |  | 0.004 | 12.6 | > 100 |  |  | 
COc1cc([C@@H]2c3cc4c(cc3[C@@H](O[C@@H]3O[C@@H]5CO[C@@H](C)O[C@H]5[C@H](O)[C@H]3O)[C@H]3COC(=O)[C@H]23)OCO4)cc(OC)c1O [ETOPOSIDE] | 19.9 |  | > 100 | 31.6 | > 100 | > 100 | 12.6 | > 100 | > 100 |  |  |  | 0.63 | 3.98 | 79.4 |  |  | 
